# Data published in ChEMBL document CHEMBL1125098, “Lipophilic 1,3-xylyl-21-crown-6 macrocyclic polyether 2-carboxylic acids as biological mimics of the ionophore antibiotics” (1990).
# What was measured:
# Clostridium perfringens = assay: Antibacterial activity was determined against Clostridium perfringens 10A002; assay type: functional
# Outline: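 Agar dilution MIC on BHI agar, twelve 2-fold dilutions of drug starting at 200 μg/mL. Overnight BHI broth cultures (37 °C) diluted 100-fold; about 10000–20000 cells spotted per point by multiple inoculator. Plates read after 18 h at 37 °C, single colonies disregarded. Incubated anaerobically under 80% N₂, 10% CO₂, 10% H₂ in an anaerobic chamber.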
# Bos taurus [1] = species: Bos taurus; assay: In vitro rumen propionic acid test procedure, 20 ug/mL; assay type: functional
# Outline: (§1)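 Filtered rumen fluid (10 mL) with 400 mg substrate (68% corn starch, 17% cellulose, 15% extracted soybean meal) and pH 6.8 buffer, compound at 50 or 20 μg/mL; N2-gassed, shaken at 39 °C ~6 h, triplicate. Stopped with metaphosphoric acid, then GLC peak heights of acetic/propionic/butyric acids; response expressed relative to monensin at 10 μg/mL versus untreated controls.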
# Bos taurus [2] = species: Bos taurus; assay: In vitro rumen propionic acid test procedure, 50 ug/mL; assay type: functional; outline: as §1
# Staphylococcus aureus = assay: Antibacterial activity against Staphylococcus aureus 01A005; assay type: functional
# Outline: (§2)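 Agar dilution MIC on BHI agar: overnight BHI broth cultures (37 °C) diluted 100-fold, ~10000–20000 cells spotted by multiple inoculator; twelve 2-fold dilutions starting at 200 μg/mL; plates read after 18 h at 37 °C, single colonies disregarded. Compounds tested as macrocyclic carboxylate salts.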
# [3] = Antibacterial activity Streptococcus zooepidemicus 02H001; assay type: functional, Streptococcus equi subsp. zooepidemicus; settings: Streptococcus equi; outline: as §2
# [4] = Antibacterial activity against Streptococcus equi 02I001; assay type: functional; outline: as §2
SMILES,MIC (Clostridium perfringens) [µg/mL],Stimulation (Bos taurus [1]) [%],Stimulation (Bos taurus [2]) [%],MIC (Staphylococcus aureus) [µg/mL],MIC [3] [µg/mL],MIC [4] [µg/mL]
O=C(O)c1c2cccc1COCCOCCOCCOCCOCCOC2,> 200,0,0,> 200,> 200,> 200
CC(C)(C)CC(C)(C)c1ccc2c(c1)OCCOCCOCCOCc1cc(C(C)(C)C)cc(c1C(=O)O)COCCOCCOCCO2,25,0.4,0.52,50,25,12.5
COCc1cc(C(C)(C)CC(C)(C)C)cc2c1OCCOCCOCc1cc(C(C)(C)C)cc(c1C(=O)O)COCCOCCO2,25,0.2,0.64,12.5,25,12.5
COc1cc2c(C(=O)O)c(c1)COCCOCCOc1c(C)cc(C(C)(C)CC(C)(C)C)cc1OCCOCCOC2,–,0.04,0.42,50,25,25
Cc1cc(C(C)(C)CC(C)(C)C)cc2c1OCCOCCOCc1cc(C(C)(C)C)cc(c1C(=O)O)COCCOCCO2,3.12,0.5,1.02,6.25,6.25,3.12
Cc1cc(C(C)(C)CC(C)(C)C)cc2c1OCCOCCOCc1cc(Br)cc(c1C(=O)O)COCCOCCO2,–,0.06,0.53,12.5,12.5,6.25
CCCCCCCCCCCc1ccc2c(c1)OCCOCCOCc1cccc(c1C(=O)O)COCCOCCO2,3.12,0.46,0.82,1.56,1.56,1.56
Cc1cc(C(C)(C)CC(C)(C)C)cc2c1OCCOCCOCCOCc1cc(C(C)(C)C)cc(c1C(=O)O)COCCOCCOCCO2,12.5,0.11,0.41,12.5,6.25,3.12
CC(C)(C)CC(C)(C)c1cc(Cc2ccccc2)c2c(c1)OCCOCCOCc1cc(C(C)(C)C)cc(c1C(=O)O)COCCOCCO2,1.56,0.44,0.76,3.12,3.12,3.12
CC(C)(C)CC(C)(C)c1ccc2c(c1)OCCOCCOCc1cc(C(C)(C)C)cc(c1C(=O)O)COCCOCCO2,6.25,0.64,0.97,12.5,6.25,6.25
CC(C)(C)CC(C)(C)c1ccc2c(c1)OCCOCCOCc1cccc(c1C(=O)O)COCCOCCO2,25,0.4,1.02,25,25,25
CC(C)c1cc(C(C)(C)CC(C)(C)C)cc2c1OCCOCCOCc1cc(C(C)(C)C)cc(c1C(=O)O)COCCOCCO2,< 0.39,0.43,0.7,0.78,0.78,0.78
O=C(O)c1c2cccc1COCCOCCOc1ccccc1OCCOCCOC2,> 200,–,0.2,> 200,> 200,> 200
CC(C)(C)c1ccc(OCC2COc3ccccc3OCCOCCOCCOCc3cc(C(C)(C)C)cc(c3C(=O)O)CO2)cc1 (configuration not stated),1.56,0.6,1.06,1.56,3.12,1.56
CC(C)(C)CC(C)(C)c1cc(CCc2ccccc2)c2c(c1)OCCOCCOCc1cc(C(C)(C)C)cc(c1C(=O)O)COCCOCCO2,1.56,0.32,1.09,6.25,1.56,1.56
CC(C)(C)c1cc2c(C(=O)O)c(c1)COC(COc1ccccc1)COc1ccccc1OCCOCCOCCOC2 (configuration not stated),25,0,–,25,50,25
Cc1cc(C(C)(C)CC(C)(C)C)cc2c1OCCOCCOCc1cccc(c1C(=O)O)COCCOCCO2,–,0.33,0.87,25,50,12.5
